A word on the IC50: it is the point on the concentration scale where inhibition reaches its midpoint. Broadly, the pIC50 is −log10 of the IC50, conventionally taken in molar units. What is called MIC is the least concentration at which growth counts as inhibited.

The values that follow come from ChEMBL document CHEMBL4041482, “Synthesis, evaluation, and CoMFA study of fluoroquinophenoxazine derivatives as bacterial topoisomerase IA inhibitors” (Eur J Med Chem, 2017).

A short description of series [1]: Inhibition of recombinant Escherichia coli topoisomerase 1a expressed in Escherichia coli assessed as reduction in enzyme-mediated relaxation of supercoiled pBAD/Thio DNA preincubated with enzyme followed by substrate addition measured after 30 mins by ethidium bromide staining based agarose gel electrophoresis method.
The subject of series [2] is Escherichia coli. Nature of the series: Antibacterial activity against Escherichia coli BAS3023 harboring imp mutant by microdilution method. It counts as functional. The method in brief:
(§1)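 MICs determined by standard broth microdilution in cation-adjusted Mueller-Hinton Broth; E. coli BAS3023 carries an imp mutation conferring membrane permeability to small molecules, MG1655 K12 is wild type.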

Series [3] relates to Escherichia coli. Nature of the series: Antibacterial activity against Escherichia coli K12 MG1655 by microdilution method. It counts as functional. Conditions: K-12 substr. MG1655. The method in brief:
as §1

Series [4] relates to Bacillus spizizenii. The series is described as follows: Antibacterial activity against Bacillus subtilis ATCC 6633 by microdilution method. The class given is functional. Put shortly:
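Broth microdilution per standard protocol in cation-adjusted Mueller-Hinton broth; MIC taken as lowest inhibiting concentration.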

In series [5] the test system is Mycobacterium tuberculosis. The series is described as follows: Antimycobacterial activity against Mycobacterium tuberculosis H37Rv after 7 days by microplate alamar blue assay. Conditions: 168 h. It counts as functional. In general terms: Alamar Blue is a resazurin reagent that responds to reducing activity.
Series [6] has as its system Vero. Nature of the series: Cytotoxicity against African green monkey Vero cells assessed as reduction in cell viability after 72 hrs by MTS assay. The class given is cell-based. To be noted: Chlorocebus sabaeus. On the technique in general: Tetrazolium assays rely on reduction of a dye to a coloured formazan, in cell work by metabolically active cells.
A short description of series [7]: Selectivity index, ratio of IC50 for African green monkey Vero cells to MIC for Mycobacterium tuberculosis H37Rv. The class given is toxicity. Put shortly: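 SI computed as cytotoxic IC50 against Vero cells divided by MIC against M. tuberculosis; Mtb MIC from modified microplate Alamar blue assay.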

SMILES strings stand for the structures. In brackets after ≈: the same amount, converted by molar mass.

For the compound `Nc1ccc2c(c1)Oc1c(NC34CC5CC(CC(C5)C3)C4)c(F)cc3c(=O)c(C(=O)O)cn-2c13`, the concentration for half-maximal inhibition (IC50) in series [1] is 3.9 to 7.8 µM; in series [6], 30.7 µM. Moreover, the pIC50 in series [1] stood at 5.23. In addition, the minimal inhibitory concentration (MIC) was 3.12 µM (≈ 1.44 µg/mL) in series [2], more than 200 µM in series [3], 12.5 µM (≈ 5.77 µg/mL) in series [4] and 38.4 µM (≈ 17.7 µg/mL) in series [5]. Moreover, the “Selectivity Index” value in series [7] was 0.8.
